Converted amounts (≈) assume the structure as drawn.
Key:
[1] = Clearance in rat; type: ADME; conditions: in vivo
[2] = Half life in rat; type: ADME; conditions: in vivo
[3] = Drug uptake in human Detroit 562 cells xenografted NU/NU mouse at 20 to 80 mg/kg, po BID; type: ADME, organism-based; conditions: in vivo
Procedure, shortened: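 Detroit-562 xenografts (5 x 10^5 cells subcutaneously in 50% matrigel/HBSS) were grown in female athymic NU/NU mice. At about 300 mm3 the mice were dosed by oral gavage, with 0.5% methylcellulose/0.1% Tween 80 as the vehicle control. Mice were euthanized at set times, and plasma and tumor fragments were collected for compound concentration.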

[4] = Aqueous solubility of the compound in 6.8 pH buffer; type: physicochemical; conditions: pH 6.8 buffer
[5] = Half life in rat liver microsomes; type: ADME, Microsome
[6] = Oral bioavailability in rat at 1 mg/kg; type: ADME, organism-based; conditions: in vivo
[7] = Intrinsic clearance in rat liver microsomes; type: ADME, Microsome; conditions: read-out: CLH
[8] = Intrinsic clearance in mouse liver microsomes; type: ADME, Microsome; conditions: read-out: CLH
[9] = Dose normalized AUC in rat at 1 mg/kg, po; type: ADME, organism-based; conditions: in vivo
[10] = Half life in mouse liver microsomes; type: ADME, Microsome
[11] = Apparent permeability across apical to basolateral side in human Caco2 cells; type: ADME, cell-based; conditions: Caco-2
[12] = Permeability in human Caco2 cells; type: ADME, cell-based; conditions: Caco-2, read-out: permeability
[13] = Oral bioavailability in rat at 6 mg/kg; type: ADME, organism-based; conditions: in vivo
[14] = Dose normalized AUC in rat at 6 mg/kg, po; type: ADME, organism-based; conditions: in vivo

clearance [1] [L/h/kg] | half-life [2] [h] | Drug uptake [3] | solubility [4] [µM] | half-life [5] [h] | bioavailability [6] [%] | microsomal CLint [7] [µL/min/mg] | microsomal CLint [8] [µL/min/mg] | AUC/dose [9] [µM·h] | half-life [10] [h] | Papp A→B [11] [nm/s] | Papp [12] [nm/s] | bioavailability [13] [%] | AUC/dose [14] [µM·h] | Compound
1.26 | 10.9 | Dose-dependent effect | 980 (≈ 461 µg/mL) | > 2 | 29 | 7.9 to 11.1 | 7.9 to 11.1 | 0.45 | > 2 | 10.2 |  |  |  | C[C@@H]1OCC2(CCN(c3nc(N)c(Sc4cccnc4C(F)(F)F)c(=O)n3C)CC2)[C@@H]1N
 |  |  | 250 (≈ 107 µg/mL) |  |  |  |  |  |  |  | 25 |  |  | Cn1c(N2CCC(C)(CN)CC2)nc(N)c(Sc2cccc(Cl)c2Cl)c1=O
 |  |  |  | 0.617 | 38 | 39.3 |  | 0.95 |  | 68 |  |  |  | C[C@@H]1OCC2(CCN(c3nc(N)c(Sc4cccc(Cl)c4Cl)c(=O)n3C)CC2)[C@@H]1N
 |  |  |  | 6.6 |  | 3.4 |  |  |  | < 5 |  | 1 | 0.03 | C[C@H]1C[C@@H](N)C2(CCN(c3nc(N)c(Sc4cccnc4C(F)(F)F)c(=O)n3C)CC2)C1

Reference: ChEMBL document CHEMBL4411331, “6-Amino-3-methylpyrimidinones as Potent, Selective, and Orally Efficacious SHP2 Inhibitors” (J Med Chem, 2019)
